Results as given in ChEMBL document CHEMBL3593207, “Imidazole clubbed 1,3,4-oxadiazole derivatives as potential antifungal agents” (2015).
In brackets after ≈: the same amount, converted by molar mass.

Tests used:
Type in all cases: functional
[1] = tested on: Candida albicans; assay: Antifungal activity against Candida albicans ATCC 10261 after 48 hrs by disc diffusion assay
Method in brief: (§1)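 Cells grown in YPD were mixed at 10^3 cells/ml into molten agar (about 40 °C) and poured into plates. Test compound at 1/2×MIC, MIC and 2×MIC was spotted on filter discs on the set agar, with fluconazole and 1% DMSO as positive and vehicle controls. Plates were incubated 48 h at 37 °C, then inhibition zone diameters were recorded in mm.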

[2] = tested on: Candida albicans; assay: Inhibition of ergosterol biosynthesis in Candida albicans ATCC 10261 assessed as ergosterol content after 16 hrs by spectrophotometer analysis; design: scale not given: the % may be the effect or the level left
Method in brief: (§2)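 Cells were pelleted, washed, weighed wet, and saponified in 3 mL 25% alcoholic KOH at 85 °C for 1 h. Sterols were extracted with 1 mL water plus 3 mL n-heptane. Ergosterol content is expressed relative to untreated control cells.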

[3] = tested on: Candida albicans; assay: Inhibition of ergosterol biosynthesis in Candida albicans 2367 assessed as ergosterol content after 16 hrs by spectrophotometer analysis; design: scale not given: the % may be the effect or the level left; method in brief: as §2
[4] = tested on: Candida albicans; assay: Antifungal activity against clinical isolates of Candida albicans 2367 after 48 hrs by disc diffusion assay; method in brief: as §1
[5] = tested on: Candida albicans; assay: Antifungal activity against clinical isolates of Candida albicans 2779 by broth microdilution assay
Method in brief: (§3)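 CLSI M27-A3 broth microdilution. Compounds diluted to 1 mg/ml in 1% DMSO. Fluconazole (1 mg/ml) served as positive control, 1% DMSO as vehicle control, with media and culture controls. Triplicate at each concentration, repeated thrice. Inocula came from YPDA stocks subcultured in broth for 48 h at 37 °C.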

[6] = tested on: Candida albicans; assay: Inhibition of ergosterol biosynthesis in Candida albicans 2779 assessed as ergosterol content after 16 hrs by spectrophotometer analysis; design: scale not given: the % may be the effect or the level left; method in brief: as §2
[7] = tested on: Candida albicans; assay: Inhibition of ergosterol biosynthesis in Candida albicans 2323 assessed as ergosterol content after 16 hrs by spectrophotometer analysis; design: scale not given: the % may be the effect or the level left; method in brief: as §2
[8] = tested on: Candida albicans; assay: Antifungal activity against clinical isolates of Candida albicans 2779 after 48 hrs by disc diffusion assay; method in brief: as §1
[9] = tested on: Candida tropicalis; assay: Antifungal activity against clinical isolates of Candida tropicalis 2029 after 48 hrs by disc diffusion assay; method in brief: as §1
[10] = tested on: Candida albicans; assay: Antifungal activity against clinical isolates of Candida albicans 2323 after 48 hrs by disc diffusion assay; method in brief: as §1
[11] = tested on: Candida tropicalis; assay: Antifungal activity against clinical isolates of Candida tropicalis 2029 by broth microdilution assay; method in brief: as §3
[12] = tested on: Candida albicans; assay: Antifungal activity against clinical isolates of Candida albicans 2367 by broth microdilution assay; method in brief: as §3
[13] = tested on: Candida tropicalis; assay: Antifungal activity against Candida tropicalis ATCC 750 by broth microdilution assay; method in brief: as §3
[14] = tested on: Candida albicans; assay: Antifungal activity against Candida albicans ATCC 10261 by broth microdilution assay; method in brief: as §3
[15] = tested on: Candida tropicalis; assay: Inhibition of ergosterol biosynthesis in Candida tropicalis ATCC 750 assessed as ergosterol content after 16 hrs by spectrophotometer analysis; design: scale not given: the % may be the effect or the level left; method in brief: as §2
[16] = tested on: Candida tropicalis; assay: Antifungal activity against clinical isolates of Candida tropicalis 2356 by broth microdilution assay; method in brief: as §3
[17] = tested on: Candida tropicalis; assay: Antifungal activity against Candida tropicalis ATCC 750 after 48 hrs by disc diffusion assay; method in brief: as §1
[18] = tested on: Candida albicans; assay: Antifungal activity against clinical isolates of Candida albicans 2323 by broth microdilution assay; method in brief: as §3
[19] = tested on: Candida tropicalis; assay: Antifungal activity against clinical isolates of Candida tropicalis 2356 after 48 hrs by disc diffusion assay; method in brief: as §1
[20] = tested on: Candida tropicalis; assay: Inhibition of ergosterol biosynthesis in Candida tropicalis 2029 assessed as ergosterol content after 16 hrs by spectrophotometer analysis; design: scale not given: the % may be the effect or the level left; method in brief: as §2
[21] = tested on: Candida tropicalis; assay: Inhibition of ergosterol biosynthesis in Candida tropicalis 2356 assessed as ergosterol content after 16 hrs by spectrophotometer analysis; design: scale not given: the % may be the effect or the level left; method in brief: as §2

With `OC(Cn1cncn1)(Cn1cncn1)c1ccc(F)cc1F` [FLUCONAZOLE] the “inhibition zone (IZ)” value [1] was 11 mm, the Activity [2] was 100% and the Activity [3] was 100%. For the same compound, the “inhibition zone (IZ)” value [4] was 10 mm, the MIC [5] was 32 µg/mL (≈ 104 µM) and the Activity [6] was 100%. For the same compound, the Activity [7] was 100%, the “inhibition zone (IZ)” value [8] was 13 mm and the “inhibition zone (IZ)” value [9] was 11 mm. For the same compound, the “inhibition zone (IZ)” value [10] was 9 mm, the MIC [11] was 32 µg/mL (≈ 104 µM) and the MIC [12] was 16 µg/mL (≈ 52.2 µM). It also gave an MIC [13] of 16 µg/mL (≈ 52.2 µM), an MIC [14] of 8 µg/mL (≈ 26.1 µM) and an Activity [15] of 100%. The MIC [16] was 62 µg/mL (≈ 202 µM), the “inhibition zone (IZ)” value [17] was 16 mm and the MIC [18] was 32 µg/mL (≈ 104 µM). The “inhibition zone (IZ)” value [19] was 8 mm, the Activity [20] was 100% and the Activity [21] was 100%.
